Consider nine compounds from ChEMBL document CHEMBL4145562, “Bioactivity-Guided Isolation of Potential Antidiabetic and Antihyperlipidemic Compounds from Trigonella stellata” (J Nat Prod, 2018).

What all share (format): cell-based
Assay [1] deals with T1, Peroxisome proliferator-activated receptor alpha (Homo sapiens) (UniProt Q07869).
T1 sequence (whole entry): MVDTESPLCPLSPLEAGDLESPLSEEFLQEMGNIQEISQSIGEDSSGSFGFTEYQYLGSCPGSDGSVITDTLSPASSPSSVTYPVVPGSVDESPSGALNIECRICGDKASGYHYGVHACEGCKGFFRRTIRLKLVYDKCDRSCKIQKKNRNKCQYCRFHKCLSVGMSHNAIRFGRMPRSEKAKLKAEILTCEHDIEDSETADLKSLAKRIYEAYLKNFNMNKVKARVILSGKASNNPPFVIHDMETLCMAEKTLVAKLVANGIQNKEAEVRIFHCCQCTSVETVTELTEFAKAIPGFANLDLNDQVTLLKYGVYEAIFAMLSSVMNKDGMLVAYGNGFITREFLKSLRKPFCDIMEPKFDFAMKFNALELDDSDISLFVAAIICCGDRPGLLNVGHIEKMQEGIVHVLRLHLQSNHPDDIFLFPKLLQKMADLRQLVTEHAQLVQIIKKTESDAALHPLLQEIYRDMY
In words: Agonist activity at PPARalpha (unknown origin) expressed in human HepG2 cells cotransfected with PPRE X3-tk at 50 ug/ml after 24 hrs by luciferase reporter gene assay relative to control. The procedure, abridged:
(§1)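 HepG2 cells grown in DMEM with 10% FBS, penicillin and streptomycin, then electroporated (160 V, single 70 ms pulse) with pSG5-PPARα plus PPRE X3-tk-luc plasmids (25 μg/1.5 mL cell suspension). Cells were plated at 5 × 10^4/well and grown 24 h, then treated for 24 h and lysed. Luciferase activity was reported as fold induction over vehicle control.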

Assay [2] deals with T1, Peroxisome proliferator-activated receptor alpha (Homo sapiens). As to the kind of experiment: Agonist activity at PPARalpha (unknown origin) expressed in human HepG2 cells cotransfected with PPRE X3-tk at 25 ug/ml after 24 hrs by luciferase reporter gene assay relative to control. The procedure, abridged:
as §1

For assay [3] the target is unchanged. As to the kind of experiment: Agonist activity at PPARalpha (unknown origin) expressed in human HepG2 cells cotransfected with PPRE X3-tk at 12.5 ug/ml after 24 hrs by luciferase reporter gene assay relative to control. The essentials: as §1
Assay [4] concerns the target T2, Peroxisome proliferator-activated receptor gamma (Homo sapiens) (UniProt P37231).
T2 sequence (whole entry): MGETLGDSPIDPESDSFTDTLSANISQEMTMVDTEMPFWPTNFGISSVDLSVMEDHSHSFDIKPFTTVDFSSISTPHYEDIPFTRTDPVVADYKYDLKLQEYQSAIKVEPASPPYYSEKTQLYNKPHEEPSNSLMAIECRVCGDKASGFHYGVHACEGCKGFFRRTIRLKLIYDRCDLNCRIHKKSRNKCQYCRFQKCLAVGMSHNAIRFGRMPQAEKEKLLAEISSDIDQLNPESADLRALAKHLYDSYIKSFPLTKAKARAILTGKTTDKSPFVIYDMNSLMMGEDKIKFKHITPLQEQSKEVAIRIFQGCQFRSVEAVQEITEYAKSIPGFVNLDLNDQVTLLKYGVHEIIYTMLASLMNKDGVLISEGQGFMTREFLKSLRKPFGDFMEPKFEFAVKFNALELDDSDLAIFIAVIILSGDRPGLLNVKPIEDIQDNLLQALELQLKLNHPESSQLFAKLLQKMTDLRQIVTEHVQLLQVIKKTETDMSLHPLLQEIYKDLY
In words: Agonist activity at PPARgamma (unknown origin) expressed in human HepG2 cells cotransfected with PPREaP2-tk at 50 ug/ml after 24 hrs by luciferase reporter gene assay relative to control. The essentials: (§2)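 Rat PPARγ (pCMV-rPPARγ) was co-electroporated with the pPPREaP2-tk-luc reporter (25 μg/1.5 mL cell suspension; 160 V, one 70 ms pulse) into HepG2 cells kept in DMEM/10% FBS with antibiotics. Cells were seeded at 5 × 10^4/well for 24 h, then exposed to samples for 24 h. Luciferase was read in lysates and expressed as fold induction relative to vehicle.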

Assay [5] deals with T2, Peroxisome proliferator-activated receptor gamma (Homo sapiens). In words: Agonist activity at PPARgamma (unknown origin) expressed in human HepG2 cells cotransfected with PPREaP2-tk at 25 ug/ml after 24 hrs by luciferase reporter gene assay relative to control. The essentials:
as §2

Assay [6] has the same target. As to the kind of experiment: Agonist activity at PPARgamma (unknown origin) expressed in human HepG2 cells cotransfected with PPREaP2-tk at 12.5 ug/ml after 24 hrs by luciferase reporter gene assay relative to control. The essentials: as §2
In assay [7] the target is T1, Peroxisome proliferator-activated receptor alpha (Homo sapiens). As to the kind of experiment: Agonist activity at PPARalpha (unknown origin) expressed in human HepG2 cells cotransfected with PPRE X3-tk at 1.45 ug/ml after 24 hrs by luciferase reporter gene assay relative to control. The essentials: as §1

SMILES strings stand for the structures. The source made the active and inactive calls. No cut-off for these calls is given here.

As to `COc1ccc2c(c1)OC[C@H](c1ccc(O)cc1O)[C@H]2O`, the values for the fold change (FC) in assay [1], in assay [2] and in assay [3] were 2.25, 1.88 and 1.29, respectively. The result in assay [4], in assay [5] and in assay [6] was inactive.

As for `O=C(O)CCc1ccccc1O[C@@H]1O[C@H](CO)[C@@H](O)[C@H](O)[C@H]1O`, the result in assay [1], in assay [2], in assay [3], in assay [4], in assay [5] and in assay [6] was inactive.

For the compound `CC(C)(Oc1ccc(C2CC2(Cl)Cl)cc1)C(=O)O` (centres undefined), the fold change (FC) in assay [7] came out at 2.2.

In the case of `O=C(O)c1ccc(O)cc1`, the outcome in assay [1], in assay [2] and in assay [3] was inactive. Moreover, the fold change (FC) came out at 1.35 in assay [4], 0.9 in assay [5] and 1 in assay [6].

`COc1ccc2c(c1)OC[C@@H](c1ccc(O[C@@H]3O[C@H](CO)[C@@H](O)[C@H](O)[C@H]3O)cc1O)[C@@H]2O`: the fold change (FC) came out at 1.67 in assay [1]; 1.32 in assay [2]; 1.14 in assay [3]; 1.74 in assay [4]; 1.36 in assay [5]; 1.22 in assay [6].

For `O=c1cc(-c2ccc(O)cc2)oc2cc(O)ccc12`, the outcome in assay [1], in assay [2], in assay [3], in assay [4], in assay [5] and in assay [6] was inactive.

On to `C[C@@H]1O[C@@H](Oc2cc(O)c3c(=O)c(O[C@@H]4O[C@@H](C)[C@H](O)[C@@H](O)[C@H]4O)c(-c4ccc(O)c(O)c4)oc3c2)[C@H](O)[C@H](O)[C@H]1O`, for which the result in assay [1], in assay [2], in assay [3], in assay [4], in assay [5] and in assay [6] was inactive.

As to `COc1ccc2c(c1)OC(OC)C(c1ccc(O)cc1O)[C@H]2O` (single isomer, unassigned), the result in assay [1], in assay [4], in assay [5] and in assay [6] was inactive. Further, the fold change (FC) in assay [2] was 2; in assay [3], 1.93.

On to `C[C@@H]1O[C@@H](O[C@H]2[C@H](O[C@H]3[C@H](O[C@H]4CC[C@@]5(C)[C@@H](CC[C@]6(C)[C@@H]5CC=C5[C@@H]7CC(C)(C)C[C@@H](O)[C@]7(C)CC[C@]56C)[C@@]4(C)CO)O[C@H](C(=O)O)[C@@H](O)[C@@H]3O)O[C@H](CO)[C@H](O)[C@@H]2O)[C@H](O)[C@H](O)[C@H]1O`, for which the outcome in assay [1], in assay [2] and in assay [3] was inactive. The fold change (FC) is 1.79 in assay [4], 1.36 in assay [5] and 1.22 in assay [6].
